Results from PMC4814305 (The Biochemical journal, 2016).
“And” between values parts separate entries of the source, which are not always exact repeats. Equal values may be shown once. “Also recorded” adds a separate entry of the source.

Tests used:
MCT4 = target: T1, MCT4 (Homo sapiens, UniProt O15427); assay: [U-14C] L-lactate uptake by Xenopus laevis oocytes expressing MCT4; type: cell-based; conditions: cooperative inhibition fit
T1 sequence (O15427 1-465): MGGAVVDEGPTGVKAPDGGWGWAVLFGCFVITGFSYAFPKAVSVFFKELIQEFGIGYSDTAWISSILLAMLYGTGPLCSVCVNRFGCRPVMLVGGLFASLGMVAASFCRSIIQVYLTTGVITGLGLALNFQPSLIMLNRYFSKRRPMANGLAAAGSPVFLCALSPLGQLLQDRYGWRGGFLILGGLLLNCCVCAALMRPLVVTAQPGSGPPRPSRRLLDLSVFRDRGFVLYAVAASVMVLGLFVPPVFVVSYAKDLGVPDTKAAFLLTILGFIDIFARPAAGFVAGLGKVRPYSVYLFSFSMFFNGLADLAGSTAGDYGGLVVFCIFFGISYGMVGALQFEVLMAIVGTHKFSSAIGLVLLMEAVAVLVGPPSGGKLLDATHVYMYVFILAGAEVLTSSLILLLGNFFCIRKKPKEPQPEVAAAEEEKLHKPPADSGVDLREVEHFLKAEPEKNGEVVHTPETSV

MCT2 = target: T2, MCT2 (Rattus norvegicus, UniProt Q63344); assay: [U-14C] L-lactate uptake by Xenopus laevis oocytes expressing MCT2; type: cell-based; conditions: cooperative inhibition fit
T2 sequence (Q63344 1-489): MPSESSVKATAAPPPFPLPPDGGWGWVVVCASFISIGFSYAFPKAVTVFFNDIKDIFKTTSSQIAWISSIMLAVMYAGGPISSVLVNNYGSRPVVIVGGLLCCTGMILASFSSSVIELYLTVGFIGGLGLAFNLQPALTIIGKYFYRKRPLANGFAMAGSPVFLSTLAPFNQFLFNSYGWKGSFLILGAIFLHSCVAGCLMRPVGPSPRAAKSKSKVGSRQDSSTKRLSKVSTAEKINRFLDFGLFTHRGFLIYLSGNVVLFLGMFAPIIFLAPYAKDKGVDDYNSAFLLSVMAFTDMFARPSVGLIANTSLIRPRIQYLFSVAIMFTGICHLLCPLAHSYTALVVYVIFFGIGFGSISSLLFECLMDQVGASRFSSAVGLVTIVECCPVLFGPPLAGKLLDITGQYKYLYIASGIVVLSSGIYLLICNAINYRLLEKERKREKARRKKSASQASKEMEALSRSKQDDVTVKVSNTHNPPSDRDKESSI
T2 sequence (O88775 34-328 partner): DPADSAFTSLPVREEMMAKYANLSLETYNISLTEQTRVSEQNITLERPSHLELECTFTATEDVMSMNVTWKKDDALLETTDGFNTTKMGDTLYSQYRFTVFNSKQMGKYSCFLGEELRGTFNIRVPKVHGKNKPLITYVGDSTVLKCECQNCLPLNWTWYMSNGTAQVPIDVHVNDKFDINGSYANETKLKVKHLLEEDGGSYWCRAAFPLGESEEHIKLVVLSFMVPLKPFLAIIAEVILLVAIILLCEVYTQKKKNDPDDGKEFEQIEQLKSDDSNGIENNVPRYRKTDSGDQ

[1] = target: T3, mitochondrial pyruvate carrier (MPC) (Rattus norvegicus, UniProt P38718+P63031); assay: [1-14C] pyruvate uptake into isolated rat liver mitochondria; type: biochemical
T3 sequence (P63031 1-109): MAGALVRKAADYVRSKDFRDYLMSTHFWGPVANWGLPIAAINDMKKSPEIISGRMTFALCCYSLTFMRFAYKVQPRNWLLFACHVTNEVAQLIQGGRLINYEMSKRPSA
T3 sequence (P38718 1-127): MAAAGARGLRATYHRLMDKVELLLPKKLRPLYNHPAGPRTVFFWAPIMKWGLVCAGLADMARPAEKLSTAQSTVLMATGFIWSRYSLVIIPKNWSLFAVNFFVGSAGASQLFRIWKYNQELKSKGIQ
Method in brief: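 Liver mitochondria from male Wistar rats (~275 g) were isolated by homogenisation, differential and Percoll centrifugation, then held 2 min on ice at 6 mg protein/mL with test compound. Uptake ran in pH 6.8 KCl/MOPS/EGTA buffer with 1 μM rotenone, 60 μM [1-14C]pyruvate and 3H2O at 9°C, stopped at 45 s by rapid sedimentation. Four replicates per concentration, 3 preparations; Ki fitted from % of control, mean ± S.E.M.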

[2] = tested on: DB-1 human melanoma cells; assay: L-lactate output and intracellular [L-lactate] of DB-1 melanoma cells; type: cell-based; conditions: DB-1 cells, 1 h, vs DMSO
DB-1 xenografts = conditions: 100 mg/kg i.p., cited from earlier work
[3] = tested on: uncoupled pyruvate oxidation by isolated rat heart mitochondria; assay: Uncoupled pyruvate oxidation by rat heart mitochondria; type: biochemical
MCT1 = target: T4, MCT1 (Rattus norvegicus, UniProt P53987); assay: [U-14C] L-lactate uptake by Xenopus laevis oocytes expressing MCT1; type: cell-based; conditions: cooperative inhibition fit
T4 sequence (P53987 1-494): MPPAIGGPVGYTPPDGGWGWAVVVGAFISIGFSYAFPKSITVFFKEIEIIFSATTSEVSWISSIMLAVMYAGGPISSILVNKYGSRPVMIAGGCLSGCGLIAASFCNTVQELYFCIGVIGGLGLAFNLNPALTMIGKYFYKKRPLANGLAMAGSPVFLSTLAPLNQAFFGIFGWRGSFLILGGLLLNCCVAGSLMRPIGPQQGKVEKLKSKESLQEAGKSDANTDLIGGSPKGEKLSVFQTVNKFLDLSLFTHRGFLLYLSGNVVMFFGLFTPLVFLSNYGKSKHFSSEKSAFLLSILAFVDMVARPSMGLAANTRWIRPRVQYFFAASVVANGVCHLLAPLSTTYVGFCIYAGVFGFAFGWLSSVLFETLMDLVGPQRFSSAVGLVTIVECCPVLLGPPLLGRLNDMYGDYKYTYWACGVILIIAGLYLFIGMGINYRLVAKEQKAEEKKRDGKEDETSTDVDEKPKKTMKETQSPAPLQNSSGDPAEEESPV

## O=C(O)c1nn(Cc2ccc(Cl)cc2Cl)c2ccccc12 [LND, Lonidamine]
MCT4
  Hill coefficient of inhibition of MCT4: 1.65–1.85 and 1.84 ± 0.19
MCT2
  Hill coefficient of inhibition of MCT2: 1.86 ± 0.34
[1]
  Ki: 2.5 µM
[2]; 40 μM LND
  increase of intracellular [L-lactate]: two-fold
[2]; 40 μM and 150 μM LND
  L-lactate output: decrease in L-lactate output
[2]; 150 μM LND
  L-lactate output: decreased L-lactate output; also recorded: L-lactate output decreased
  increase of intracellular [L-lactate]: > five-fold; also recorded: eight-fold
[2]; 1–10 μM LND
  L-lactate output: increased L-lactate output
  intracellular [L-lactate]: without a detectable increase
DB-1 xenografts; DB-1 xenografts in mice, within about 40 min, from 6.9 ± 0.1
  tumour pHi after LND treatment: 6.3 ± 0.1
DB-1 xenografts; DB-1 xenografts in mice, within about 3 hr
  decrease in the tumour NTP/Pi ratio: 66.8 ± 5.7%
DB-1 xenografts; DB-1 xenografts in mice
  decrease in extracellular pH of the tumour: ~ 0.2 pH units
  rise in tumour [L-lactate]: three-fold
DB-1 xenografts; mice, 20 min post-injection
  change in pHi of liver: only a slight transient change
DB-1 xenografts; mice, 40 min post-injection
  change in NTP/Pi of the liver: only a transient small decrease
DB-1 xenografts; mice
  change in NTP/Pi ratio of muscle and brain: no change
  change in pHi of normal muscle or brain: No significant change
[3]; 30°C, 2 μM LND
  effect on uncoupled pyruvate oxidation: without effect
[3]; 30°C, 3 μM LND
  inhibition of uncoupled pyruvate oxidation: ~ 15%
[3]; 30°C, 10 μM LND
  inhibition of uncoupled pyruvate oxidation: ~70%
[3]; read-out: IC50 for inhibition of uncoupled pyruvate oxidation, 30°C, pyruvate + malate, FCCP
  IC50: ~7 µM and ~7.5 µM
MCT1
  Hill coefficient of inhibition of MCT1: 1.65–1.85 and 1.65 ± 0.23

## N#CC(=Cc1ccc(O)cc1)C(=O)O [CHC, α-cyano-4-hydroxycinnamate]
[1]; rat liver mitochondria, 10 μM inhibitor
  inhibition of mitochondrial pyruvate carrier (pyruvate uptake): > 90%
